Usually bioavailability stands for dose-corrected exposure relative to a reference, in per cent. As a reminder, the Cmax is the peak of the concentration-time curve. By half-life is commonly meant the time in which the quantity being followed falls by half. Low readings indicate rapid decline, high ones slow decline. For orientation: Tmax means the time from dosing to the highest level. In general, Ki refers to the equilibrium dissociation constant of an inhibitor or competing ligand from its target. High values mean a looser hold on the target, low ones a stronger hold on the target.

We go through 1 compound from ChEMBL document CHEMBL1126796, “2-(Alkylamino)nicotinic acid and analogs. Potent angiotensin II antagonists” (J Med Chem, 1993).

A short description of data set [1]: Bioavailability after oral dose of […]. The class given is ADME, organism-based. To be noted: eutheria, in vivo.
Data set [2] in a line: Cmax value after oral dose of […]. The class given is ADME, organism-based. The following applies: in vivo.
Data set [3] is described as follows: Area under curve after oral dose of 10 mg/kg. The class given is ADME, organism-based. The following applies: in vivo. Details: dose 10 mg/kg, route oral. A digest of the protocol: (§1)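 Male Sprague-Dawley-derived rats were dosed with compound in normal saline (1 mL/kg), by gavage or as a slow IV bolus into the jugular vein. Heparinized tail-vein blood was taken at 0.25-24 h, extracted liquid-liquid and assayed by reverse-phase HPLC. Cmax is the observed peak concentration and AUC is mean (SEM). F compares oral with IV AUC, corrected for dose and assuming dose proportionality.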

A short description of data set [4]: Bioavailability after oral dose of 10 mg/kg. To be noted: eutheria, in vivo. The class given is ADME, organism-based. The gist of the method:
as §1

Data set [5] has as its system Rattus norvegicus. The data set is described as follows: % decrease in blood pressure after 4 hours at a dose of 10 mg/kg in male rats by using Renal artery hypertensive model. The class given is functional. A digest of the protocol:
(§2)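 Male Sprague-Dawley rats (300-350 g) were made hypertensive by renal artery ligation and used on day 6 or 7 after ligation. Arterial pressure was measured from an indwelling femoral artery catheter, with blood pressure and heart rate recorded on line. Read-out is % decrease in blood pressure at 4 h, ±SEM, with number of rats.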

For data set [6], the system named is Rattus norvegicus. As to the kind of experiment: % decrease in blood pressure after 4 hours in male rats at a dose of 3 mg/kg by using Renal artery hypertensive model. The class given is functional. The gist of the method: as §2
The nature of data set [7]: Half-life period of compound after intravenous dose of 3.87 mg/kg. To be noted: in vivo. The class given is ADME, organism-based. Further details: dose 3.87 mg/kg, route intravenous. A digest of the protocol: (§3)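 Male Sprague-Dawley-derived rats. Compound was given in normal saline at 1 mL/kg, either as a slow iv bolus into the jugular vein or orally by gavage. Plasma underwent liquid-liquid extraction and reverse-phase HPLC. Terminal elimination half-life and time of observed peak concentration were taken from the profiles.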

Data set [8] has as its system Rattus norvegicus. As to the kind of experiment: % decrease in blood pressure after 4 hours in male rats at a dose of 1 mg/kg by using Renal artery hypertensive model. The class given is functional. The gist of the method: as §2
A short description of data set [9]: Tmax value after oral dose of 10 mg/kg. The class given is ADME, organism-based. Details: dose 10 mg/kg, route oral. To be noted: in vivo. A digest of the protocol:
as §3

A short description of data set [10]: Cmax value after oral dose of 10 mg/kg. The following applies: in vivo. Further details: dose 10 mg/kg, route oral. The class given is ADME, organism-based. A digest of the protocol: as §1
The nature of data set [11]: Volume of distribution of central compartment (dose+ plasma concentration at time zero) after intravenous dose of 3.87 mg/kg. The class given is ADME, organism-based. Further details: dose 3.87 mg/kg, route intravenous. The following applies: read-out: VI. The gist of the method: (§4)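 Jugular-vein slow iv bolus (normal saline, 1 mL/kg) in male Sprague-Dawley-derived rats. Plasma was sampled via the tail vein at 0.1–24 h and measured by reverse-phase HPLC after liquid-liquid extraction. Central volume was taken as dose divided by plasma concentration at time zero. Terminal-phase volume was derived from clearance and the plasma elimination rate constant.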

Data set [12] in a line: Area under curve after oral dose of […]. The class given is ADME, organism-based. To be noted: in vivo.
Data set [13] in a line: Tmax value after oral dose of […]. The class given is ADME, organism-based. To be noted: in vivo.
A short description of data set [14]: Bioavailability after oral dose of 3.87 mg/kg. The class given is ADME, organism-based. The following applies: eutheria, in vivo. The gist of the method: as §1
Data set [15] addresses T1, Type-1 angiotensin II receptor A (Rattus norvegicus, UniProt P25095).
T1 sequence (P25095 whole entry): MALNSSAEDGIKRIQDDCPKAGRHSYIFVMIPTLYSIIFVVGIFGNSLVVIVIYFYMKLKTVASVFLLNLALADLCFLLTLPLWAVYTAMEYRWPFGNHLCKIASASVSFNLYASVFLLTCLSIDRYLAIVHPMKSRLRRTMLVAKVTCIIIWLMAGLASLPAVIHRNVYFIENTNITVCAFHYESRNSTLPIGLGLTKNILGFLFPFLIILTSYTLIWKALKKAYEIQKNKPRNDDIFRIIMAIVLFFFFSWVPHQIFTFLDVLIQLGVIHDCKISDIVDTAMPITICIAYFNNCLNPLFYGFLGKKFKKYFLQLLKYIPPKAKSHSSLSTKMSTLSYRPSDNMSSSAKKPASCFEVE
The data set is described as follows: Binding affinity against angiotensin II receptor from rat liver. A digest of the protocol: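 Rat liver membranes were incubated with [125I]-saralasin to measure angiotensin II type 1 receptor binding. Nonspecific binding was defined with 1 µM angiotensin.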

Data set [16] can be described thus: Area under curve after oral dose of 3.87 mg/kg. The class given is ADME, organism-based. Details: dose 3.87 mg/kg, route oral. To be noted: in vivo. The gist of the method: as §1
Data set [17] is described as follows: Volume of distribution of the terminal phase (CLp+ plasma elimination rate constant) after intravenous dose of 3.87 mg/kg. The class given is ADME, organism-based. To be noted: read-out: Vbeta. Details: dose 3.87 mg/kg, route intravenous. The gist of the method:
as §4

The nature of data set [18]: Plasma clearance after intravenous dose of 3.87 mg/kg. The following applies: read-out: Clp. Details: dose 3.87 mg/kg, route intravenous. The class given is ADME, organism-based. The gist of the method: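 Male Sprague-Dawley-derived rats received a slow iv bolus into the jugular vein of the compound in normal saline (1 mL/kg). Tail-vein heparinized blood was drawn from 0.1 to 24 h and assayed by reverse-phase HPLC after liquid-liquid extraction. Total plasma clearance was calculated as dose divided by AUC and reported as mean (SEM).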

The nature of data set [19]: Cmax value after oral dose of 3.87 mg/kg. Details: dose 3.87 mg/kg, route oral. The following applies: in vivo. The class given is ADME, organism-based. A digest of the protocol:
as §1

The nature of data set [20]: Tmax value after oral dose of 3.87 mg/kg. To be noted: in vivo. The class given is ADME, organism-based. Details: dose 3.87 mg/kg, route oral. A digest of the protocol:
as §3

On to `CCCCN(Cc1ccc(-c2ccccc2-c2nn[nH]n2)cc1)c1ncncc1C(=O)O.Cl`, for which the results for the bioavailability in data set [1], in data set [4] and in data set [14] were 4.8%, 4.8% and 10.3%, respectively. Further, the results for the Cmax in data set [2], in data set [10] and in data set [19] were 1470 ng/mL, 840 ng/mL and 510 ng/mL, respectively. In addition, the values for the AUC in data set [3], in [12] and in [16] were 2.83 µg/h/mL, 6.65 µg/h/mL and 2.38 µg/h/mL, respectively. Besides, the entries for the “Decrease in blood pressure” value in the data set on Rattus norvegicus [5], in the data set on Rattus norvegicus [6] and with Rattus norvegicus [8] were 41%, 18% and 10%, respectively. Besides, the half-life in data set [7] is 1.5 h. The Tmax is 0.9 h in data set [9], 1.1 h in data set [13] and 1.3 h in [20]. For the same compound, the Vd in [11] turned out to be 0.08 L/kg; in [17], 0.42 L/kg. For the same compound, the affinity in [15] corresponds to a Ki of 1.77 nM. The clearance in data set [18] amounted to 0.85 mL/min.
